Reference: ChEMBL document CHEMBL4431340, “Pyridyl-alanine as a Hydrophilic, Aromatic Element in Peptide Structural Optimization” (J Med Chem, 2016)
Active and inactive are the calls of the source. The rule behind the calls is not given here. Non-standard residues stand in square brackets, D forms with d. Residues, ends and D or L forms follow the SMILES beside them. 3Pal = N[C@@H](Cc1cccnc1)C(=O)O; Aib = CC(C)(N)C(=O)O

What was measured:
[1] = Aqueous solubility of the compound in PBS assessed as precipitate formation at pH 7 after 1 hr; conditions: buffer, pH 7, 1 h
[2] = Aqueous solubility of the compound in PBS at 1 to 10 mg/ml assessed as precipitate formation at pH 7 at 4 degC after 7 days; assay type: physicochemical; conditions: buffer, pH 7, 168 h
Rattus norvegicus [3] = assay: Antihypoglycemic activity in lean Wistar rat assessed as prevention of insulin-induced glucose reduction at 15 nmol/kg, ip after 30 mins by glucometer; assay type: functional, organism-based
How it was run: (§1)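 Lean rats received a fixed insulin dose chosen to induce hypoglycemia, together with peptide or vehicle. Blood glucose was followed for 60 min after administration. Groups were compared by one-way ANOVA with Dunnett's test against the insulin group, with P < 0.05 taken as significant.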

Rattus norvegicus [4] = assay: Hyperglycemic activity in lean Wistar rat assessed as elevation of plasma glucose levels at 10 nmol/kg, ip after 120 mins in absence of insulin by glucometer; assay type: functional, organism-based
Rattus norvegicus [5] = assay: Antihypoglycemic activity in lean Wistar rat assessed as prevention of insulin-induced glucose reduction at 15 nmol/kg, ip after 60 mins by glucometer; assay type: functional, organism-based
How it was run: as §1

[6] = target: Glucagon receptor (Homo sapiens) (UniProt P47871); assay: Activation of glucagon receptor (unknown origin) transfected in HEK293 cells co-transfected with luciferase reporter gene linked CRE element assessed as compound EC50 preincubated in PBS buffer for 4 weeks at elevated temperature and pH 7 followed by protein addition measured after 5 hrs in presence of luclite substrate by liquid scintillation counting relative to control; assay type: functional, cell-based
Sequence of Glucagon receptor (Homo sapiens) (P47871 whole entry): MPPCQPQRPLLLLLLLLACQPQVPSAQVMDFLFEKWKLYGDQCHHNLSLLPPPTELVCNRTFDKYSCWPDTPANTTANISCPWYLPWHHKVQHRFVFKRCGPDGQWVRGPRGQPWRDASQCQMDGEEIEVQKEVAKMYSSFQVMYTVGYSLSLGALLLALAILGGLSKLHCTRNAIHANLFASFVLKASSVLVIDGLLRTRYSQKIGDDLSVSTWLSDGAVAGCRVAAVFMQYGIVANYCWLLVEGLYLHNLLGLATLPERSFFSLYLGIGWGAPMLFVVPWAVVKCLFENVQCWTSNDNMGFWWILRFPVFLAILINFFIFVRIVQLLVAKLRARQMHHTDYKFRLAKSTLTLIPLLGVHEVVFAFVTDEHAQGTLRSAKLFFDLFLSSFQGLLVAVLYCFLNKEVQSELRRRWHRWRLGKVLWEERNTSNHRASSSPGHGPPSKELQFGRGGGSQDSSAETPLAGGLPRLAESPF
How it was run: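 Analog incubated at 2.0 mg/mL in 50 mM sodium phosphate, 150 mM NaCl at pH 7 (also pH 5, 6), 37 °C, stirred at 200 rpm for 1 and 4 weeks. T=0 reference kept at -45 °C. […] Cells exposed to serial dilutions for 5 h at 37 °C, then LucLite luminescence read. Reported as percent change in EC50.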

Sus scrofa = assay: Antihypoglycemic activity in diabetic Yucatan pig assessed as prevention of insulin detemir-induced blood glucose reduction at 10 nmol/kg, sc administered 240 mins post insulin detemir challenge measured during compound dosing by glucometer

With `CSCC[C@H](NC(=O)[C@H](CC(C)C)NC(=O)[C@H](Cc1c[nH]c2ccccc12)NC(=O)[C@H](CCC(N)=O)NC(=O)[C@@H](NC(=O)[C@H](Cc1cccnc1)NC(=O)[C@H](CC(=O)O)NC(=O)[C@H](CCC(N)=O)NC(=O)[C@H](C)NC(=O)[C@H](CCCNC(=N)N)NC(=O)[C@H](CCCNC(=N)N)NC(=O)C(C)(C)NC(=O)[C@H](CC(=O)O)NC(=O)[C@H](CC(C)C)NC(=O)[C@H](Cc1cccnc1)NC(=O)[C@H](CCCCN)NC(=O)[C@H](CO)NC(=O)[C@H](Cc1cccnc1)NC(=O)[C@H](CC(=O)O)NC(=O)[C@H](CO)NC(=O)[C@@H](NC(=O)[C@H](Cc1cccnc1)NC(=O)[C@@H](NC(=O)CNC(=O)[C@H](CCC(N)=O)NC(=O)[C@H](CO)NC(=O)[C@@H](N)Cc1cnc[nH]1)[C@@H](C)O)[C@@H](C)O)C(C)C)C(=O)N[C@@H](CC(N)=O)C(=O)N[C@H](C(=O)O)[C@@H](C)O` (H-HSQGT[3Pal]TSD[3Pal]SK[3Pal]LD[Aib]RRAQD[3Pal]VQWLMNT-OH) the solubility [1] was > 15 mg/mL and the solubility [2] was “Soluble”.
With `CSCC[C@H](NC(=O)[C@H](CC(C)C)NC(=O)[C@H](Cc1c[nH]c2ccccc12)NC(=O)[C@H](CCC(N)=O)NC(=O)[C@@H](NC(=O)[C@H](Cc1ccccc1)NC(=O)[C@H](CC(=O)O)NC(=O)[C@H](CCC(N)=O)NC(=O)[C@H](C)NC(=O)[C@H](CCCNC(=N)N)NC(=O)[C@H](CCCNC(=N)N)NC(=O)C(C)(C)NC(=O)[C@H](CC(=O)O)NC(=O)[C@H](CC(C)C)NC(=O)[C@H](Cc1cccnc1)NC(=O)[C@H](CCCCN)NC(=O)[C@H](CO)NC(=O)[C@H](Cc1ccc(O)cc1)NC(=O)[C@H](CC(=O)O)NC(=O)[C@H](CO)NC(=O)[C@@H](NC(=O)[C@H](Cc1ccccc1)NC(=O)[C@@H](NC(=O)CNC(=O)[C@H](CCC(N)=O)NC(=O)[C@H](CO)NC(=O)[C@@H](N)Cc1cnc[nH]1)[C@@H](C)O)[C@@H](C)O)C(C)C)C(=O)N[C@@H](CC(N)=O)C(=O)N[C@H](C(=O)O)[C@@H](C)O` the solubility [1] was > 1 mg/mL.
With `CSCC[C@H](NC(=O)[C@H](CC(C)C)NC(=O)[C@H](Cc1c[nH]c2ccccc12)NC(=O)[C@H](CCC(N)=O)NC(=O)[C@@H](NC(=O)[C@H](Cc1ccccc1)NC(=O)[C@H](CC(=O)O)NC(=O)[C@H](CCC(N)=O)NC(=O)[C@H](C)NC(=O)[C@H](CCCNC(=N)N)NC(=O)[C@H](CCCNC(=N)N)NC(=O)C(C)(C)NC(=O)[C@H](CC(=O)O)NC(=O)[C@H](CC(C)C)NC(=O)[C@H](Cc1ccc(O)cc1)NC(=O)[C@H](CCCCN)NC(=O)[C@H](CO)NC(=O)[C@H](Cc1cccnc1)NC(=O)[C@H](CC(=O)O)NC(=O)[C@H](CO)NC(=O)[C@@H](NC(=O)[C@H](Cc1ccccc1)NC(=O)[C@@H](NC(=O)CNC(=O)[C@H](CCC(N)=O)NC(=O)[C@H](CO)NC(=O)[C@@H](N)Cc1cnc[nH]1)[C@@H](C)O)[C@@H](C)O)C(C)C)C(=O)N[C@@H](CC(N)=O)C(=O)N[C@H](C(=O)O)[C@@H](C)O` the solubility [1] was > 1 mg/mL.
With `CSCC[C@H](NC(=O)[C@H](CC(C)C)NC(=O)[C@H](Cc1c[nH]c2ccccc12)NC(=O)[C@H](CCC(N)=O)NC(=O)[C@@H](NC(=O)[C@H](Cc1ccccc1)NC(=O)[C@H](CC(=O)O)NC(=O)[C@H](CCC(N)=O)NC(=O)[C@H](C)NC(=O)[C@H](CCCNC(=N)N)NC(=O)[C@H](CCCNC(=N)N)NC(=O)C(C)(C)NC(=O)[C@H](CC(=O)O)NC(=O)[C@H](CC(C)C)NC(=O)[C@H](Cc1ccncc1)NC(=O)[C@H](CCCCN)NC(=O)[C@H](CO)NC(=O)[C@H](Cc1ccncc1)NC(=O)[C@H](CC(=O)O)NC(=O)[C@H](CO)NC(=O)[C@@H](NC(=O)[C@H](Cc1ccccc1)NC(=O)[C@@H](NC(=O)CNC(=O)[C@H](CCC(N)=O)NC(=O)[C@H](CO)NC(=O)[C@@H](N)Cc1cnc[nH]1)[C@@H](C)O)[C@@H](C)O)C(C)C)C(=O)N[C@@H](CC(N)=O)C(=O)N[C@H](C(=O)O)[C@@H](C)O` the solubility [1] was > 15 mg/mL and the solubility [2] was “Soluble”.
In the case of GLUCAGON, the Activity (Rattus norvegicus [3]) is reported as “inactive”, the Activity (Rattus norvegicus [4]) is reported as “Active” and the Activity (Rattus norvegicus [5]) is reported as “Active”.
For `CSCC[C@H](NC(=O)[C@H](CC(C)C)NC(=O)[C@H](Cc1c[nH]c2ccccc12)NC(=O)[C@H](CCC(N)=O)NC(=O)[C@@H](NC(=O)[C@H](Cc1ccccc1)NC(=O)[C@H](CC(=O)O)NC(=O)[C@H](CCC(N)=O)NC(=O)[C@H](C)NC(=O)[C@H](CCCNC(=N)N)NC(=O)[C@H](CCCNC(=N)N)NC(=O)C(C)(C)NC(=O)[C@H](CC(=O)O)NC(=O)[C@H](CC(C)C)NC(=O)[C@H](Cc1ccncc1)NC(=O)[C@H](CCCCN)NC(=O)[C@H](CO)NC(=O)[C@H](Cc1ccc(O)cc1)NC(=O)[C@H](CC(=O)O)NC(=O)[C@H](CO)NC(=O)[C@@H](NC(=O)[C@H](Cc1ccccc1)NC(=O)[C@@H](NC(=O)CNC(=O)[C@H](CCC(N)=O)NC(=O)[C@H](CO)NC(=O)[C@@H](N)Cc1cnc[nH]1)[C@@H](C)O)[C@@H](C)O)C(C)C)C(=O)N[C@@H](CC(N)=O)C(=O)N[C@H](C(=O)O)[C@@H](C)O`, the solubility [1] was > 1 mg/mL.
With `CSCC[C@H](NC(=O)[C@H](CC(C)C)NC(=O)[C@H](Cc1c[nH]c2ccccc12)NC(=O)[C@H](CCC(N)=O)NC(=O)[C@@H](NC(=O)[C@H](Cc1ccccc1)NC(=O)[C@H](CC(=O)O)NC(=O)[C@H](CCC(N)=O)NC(=O)[C@H](C)NC(=O)[C@H](CCCNC(=N)N)NC(=O)[C@H](CCCNC(=N)N)NC(=O)C(C)(C)NC(=O)[C@H](CC(=O)O)NC(=O)[C@H](CC(C)C)NC(=O)[C@H](Cc1ccncc1)NC(=O)[C@H](CCCCN)NC(=O)[C@H](CO)NC(=O)[C@H](Cc1ccncc1)NC(=O)[C@H](CC(=O)O)NC(=O)[C@H](CO)NC(=O)[C@@H](NC(=O)[C@H](Cc1ccncc1)NC(=O)[C@@H](NC(=O)CNC(=O)[C@H](CCC(N)=O)NC(=O)[C@H](CO)NC(=O)[C@@H](N)Cc1cnc[nH]1)[C@@H](C)O)[C@@H](C)O)C(C)C)C(=O)N[C@@H](CC(N)=O)C(=O)N[C@H](C(=O)O)[C@@H](C)O` the solubility [1] was > 15 mg/mL and the solubility [2] was “Soluble”.
In the case of `CSCC[C@H](NC(=O)[C@H](CC(C)C)NC(=O)[C@H](Cc1c[nH]c2ccccc12)NC(=O)[C@H](CCC(N)=O)NC(=O)[C@@H](NC(=O)[C@H](Cc1ccccc1)NC(=O)[C@H](CC(=O)O)NC(=O)[C@H](CCC(N)=O)NC(=O)[C@H](C)NC(=O)[C@H](CCCNC(=N)N)NC(=O)[C@H](CCCNC(=N)N)NC(=O)C(C)(C)NC(=O)[C@H](CC(=O)O)NC(=O)[C@H](CC(C)C)NC(=O)[C@H](Cc1cccnc1)NC(=O)[C@H](CCCCN)NC(=O)[C@H](CO)NC(=O)[C@H](Cc1cccnc1)NC(=O)[C@H](CC(=O)O)NC(=O)[C@H](CO)NC(=O)[C@@H](NC(=O)[C@H](Cc1ccccc1)NC(=O)[C@@H](NC(=O)CNC(=O)[C@H](CCC(N)=O)NC(=O)[C@H](CO)NC(=O)[C@@H](N)Cc1cnc[nH]1)[C@@H](C)O)[C@@H](C)O)C(C)C)C(=O)N[C@@H](CC(N)=O)C(=O)N[C@H](C(=O)O)[C@@H](C)O`, the solubility [1] is reported as > 15 mg/mL.
For `CSCC[C@H](NC(=O)[C@H](CC(C)C)NC(=O)[C@H](Cc1c[nH]c2ccccc12)NC(=O)[C@H](CCC(N)=O)NC(=O)[C@@H](NC(=O)[C@H](Cc1ccccc1)NC(=O)[C@H](CC(=O)O)NC(=O)[C@H](CCC(N)=O)NC(=O)[C@H](C)NC(=O)[C@H](CCCNC(=N)N)NC(=O)[C@H](CCCNC(=N)N)NC(=O)C(C)(C)NC(=O)[C@H](CC(=O)O)NC(=O)[C@H](CC(C)C)NC(=O)[C@H](Cc1ccc(O)cc1)NC(=O)[C@H](CCCCN)NC(=O)[C@H](CO)NC(=O)[C@H](Cc1ccc(O)cc1)NC(=O)[C@H](CC(=O)O)NC(=O)[C@H](CO)NC(=O)[C@@H](NC(=O)[C@H](Cc1cccnc1)NC(=O)[C@@H](NC(=O)CNC(=O)[C@H](CCC(N)=O)NC(=O)[C@H](CO)NC(=O)[C@@H](N)Cc1cnc[nH]1)[C@@H](C)O)[C@@H](C)O)C(C)C)C(=O)N[C@@H](CC(N)=O)C(=O)N[C@H](C(=O)O)[C@@H](C)O`, the solubility [1] was > 1 mg/mL.
In the case of `CSCC[C@H](NC(=O)[C@H](CC(C)C)NC(=O)[C@H](Cc1c[nH]c2ccccc12)NC(=O)[C@H](CCC(N)=O)NC(=O)[C@@H](NC(=O)[C@H](Cc1ccccc1)NC(=O)[C@H](CC(=O)O)NC(=O)[C@H](CCC(N)=O)NC(=O)[C@H](C)NC(=O)[C@H](CCCNC(=N)N)NC(=O)[C@H](CCCNC(=N)N)NC(=O)C(C)(C)NC(=O)[C@H](CC(=O)O)NC(=O)[C@H](CC(C)C)NC(=O)[C@H](Cc1cccnc1)NC(=O)[C@H](CCCCN)NC(=O)[C@H](CO)NC(=O)[C@H](Cc1cccnc1)NC(=O)[C@H](CC(=O)O)NC(=O)[C@H](CO)NC(=O)[C@@H](NC(=O)[C@H](Cc1cccnc1)NC(=O)[C@@H](NC(=O)CNC(=O)[C@H](CCC(N)=O)NC(=O)[C@H](CO)NC(=O)[C@@H](N)Cc1cnc[nH]1)[C@@H](C)O)[C@@H](C)O)C(C)C)C(=O)N[C@@H](CC(N)=O)C(=O)N[C@H](C(=O)O)[C@@H](C)O`, the Activity (Rattus norvegicus [3]) is reported as “inactive”, the solubility [1] is reported as > 15 mg/mL and the Activity (Rattus norvegicus [4]) is reported as “Active”. For the same compound, the Activity (Rattus norvegicus [5]) was “Active”, the solubility [2] was “Soluble” and the Activity [6] was 82%. The Activity (Sus scrofa) was “Active”.
